Columns and labels:
[1] = Solubility in phosphate buffer, tested as a HCl salt; type: physicochemical
How it was run: (§1)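 HCl salts suspended in excess in water or 10 mM phosphate buffer pH 7.5, sonicated 10 min at 20 °C to saturation, centrifuged; supernatant quantified by HPLC.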

[2] = Solubility in water, tested as a HCl salt; type: physicochemical; conditions: read-out: S; how it was run: as §1
[3] = system: Rattus norvegicus; assay: Gastroprotective activity as % protection against stress ulcers in 5 rats after an oral dose of 25 mg/kg; type: functional
How it was run: (§2)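 Stress ulcer by restraint and water immersion: male Wistar rats (160–180 g), fasted 24 h, given test compound po or ip as HCl salt in aqueous glycerin/HCO-60 formulation (1/12/0.05 by weight). Vehicle-only controls. After 1 h, restrained in net cage and immersed in 21 °C water for 6 h. Percent ulcer inhibition calculated; five rats per dose.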

[4] = system: Rattus norvegicus; assay: Concentration 5f detected in blood of rat 1 hr after an oral dose of 200 mg/kg of the compound; ND is Not Detected; type: ADME, organism-based; set-up: dose 200 mg/kg, route oral; conditions: in vivo
How it was run: (§3)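 Male Wistar rats (120–160 g), 5–7 per group, fasted 24 h, given 200 mg/kg orally as aqueous HCl salt formulation (drug/glycerin/HCO-60 1/12/0.05 by weight). Jugular blood taken under ether at 1 or 3 h into citric acid; plasma deproteinized with ethanol (acetone for 5d) and analysed by C18 HPLC at 254 nm. Values recovery-corrected, mean of 6–7 rats.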

[5] = system: Rattus norvegicus; assay: Gastroprotective activity as % protection against stress ulcers in 5 rats after an intraperitoneal dose of 50 mg/kg; type: functional; how it was run: as §2
[6] = system: Rattus norvegicus; assay: Gastroprotective activity as % protection against stress ulcers in 5 rats after an oral dose of 50 mg/kg; type: functional; how it was run: as §2
[7] = system: Rattus norvegicus; assay: Concentration 6f detected in blood of rat 1 hr after an oral dose of 200 mg/kg; ND is Not Detected; type: ADME, organism-based; set-up: dose 200 mg/kg, route oral; conditions: in vivo; how it was run: as §3
[8] = system: Rattus norvegicus; assay: Concentration 1 detected in blood of rat 3 hr after an oral dose of 200 mg/kg; ND is Not Detected; type: ADME, organism-based; set-up: dose 200 mg/kg, route oral; conditions: in vivo; how it was run: as §3
[9] = system: Rattus norvegicus; assay: Gastroprotective activity as % protection against stress ulcers in 5 rats after an oral dose of 100 mg/kg; type: functional; how it was run: as §2
[10] = system: Rattus norvegicus; assay: Gastroprotective activity as % protection against stress ulcers in 5 rats after an intraperitoneal dose of 25 mg/kg; type: functional; how it was run: as §2
[11] = Lipid solubility measured as chloroform-water partition coefficient; type: physicochemical
How it was run: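 Partition between chloroform and 10 mM phosphate buffer pH 7.5 (1:1 volume); drug at 1 mg/mL initially in aqueous phase, shaken 20 min at 20 °C, centrifuged, both phases quantified by HPLC. HCl salts used.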

[12] = system: Rattus norvegicus; assay: Concentration 5f detected in blood of rat 3 hr after an oral dose of 200 mg/kg; ND is Not Detected; type: ADME, organism-based; set-up: dose 200 mg/kg, route oral; conditions: in vivo; how it was run: as §3
[13] = system: Rattus norvegicus; assay: Concentration 6f detected in blood of rat 3 hr after an oral dose of 200 mg/kg; ND is Not Detected; type: ADME, organism-based; set-up: dose 200 mg/kg, route oral; conditions: in vivo; how it was run: as §3
[14] = system: Rattus norvegicus; assay: % recovery of the compound, compound 1 and compound 6a from whole blood of 7 wistar rats after an oral dose of the compound; type: ADME, organism-based; conditions: in vivo
[15] = system: Rattus norvegicus; assay: Concentration 1 detected in blood of rat 1 hr after an oral dose of 200 mg/kg; ND is Not Detected; type: ADME, organism-based; set-up: dose 200 mg/kg, route oral; conditions: in vivo; how it was run: as §3
[16] = system: Cavia porcellus; assay: Antiinflammatory activity evaluated as Minimum effective oral dose that inhibits dextran UV erythema in guinea pig; type: functional
[17] = system: Rattus norvegicus; assay: Antiinflammatory activity evaluated as Minimum effective oral dose that inhibits carrageenan paw edema in rat; type: functional
[18] = system: Rattus norvegicus; assay: Antiinflammatory activity evaluated as Minimum effective oral dose that inhibits adjuvant arthritis in rats; type: functional
How it was run: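 Adjuvant arthritis: male Sprague-Dawley rats (180–200 g), 8–10 per group, injected in right hind paw with Mycobacterium butyricum powder in corn oil (0.6 mg/0.1 mL). Oral dosing started 1 h after adjuvant, then daily for 18 days; observed 28 days. Minimum effective dose recorded.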

[19] = system: Rattus norvegicus; assay: Antiinflammatory activity evaluated as Minimum effective oral dose that inhibits bradykinin paw edema in rat; type: functional
[20] = system: Rattus norvegicus; assay: Antiinflammatory activity evaluated as Minimum effective oral dose that inhibits dextran paw edema in rat; type: functional
[21] = Concentration detected in blood of rat 1 hr after an oral dose of 200 mg/kg; type: ADME, organism-based; set-up: dose 200 mg/kg, route oral; how it was run: as §3
[22] = system: Rattus norvegicus; assay: Gastroprotective activity as % protection against stress ulcers in 5 rats after an intraperitoneal dose of 12.5 mg/kg; type: functional; how it was run: as §2
[23] = Concentration detected in blood of rat 3 hr after an oral dose of 200 mg/kg of the compound; type: ADME, organism-based; set-up: dose 200 mg/kg, route oral; how it was run: as §3
[24] = system: Rattus norvegicus; assay: % recovery 1 from whole blood of 7 wistar rats after an oral dose of the compound; type: ADME, organism-based; conditions: in vivo
[25] = system: Rattus norvegicus; assay: Gastroprotective activity as % protection against stress ulcers in 5 rats after an oral dose of 12.5 mg/kg; type: functional; how it was run: as §2
[26] = system: Rattus norvegicus; assay: Concentration 5b detected in blood of rat 3 hr after an oral dose of 200 mg/kg of the compound; type: ADME, organism-based; set-up: dose 200 mg/kg, route oral; conditions: in vivo; how it was run: as §3
[27] = Acute toxicity evaluated as oral lethal dose in rat; type: organism-based; conditions: in vivo
How it was run: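 Oral dosing of male Wistar rats (120-140 g), given as HCl salt; LD50 derived from mortality over 7 days.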

[28] = system: Rattus norvegicus; assay: Concentration 5b detected in blood of rat 1 hr after an oral dose of 200 mg/kg of the compound; type: ADME, organism-based; set-up: dose 200 mg/kg, route oral; conditions: in vivo; how it was run: as §3
[29] = system: Rattus norvegicus; assay: Concentration 6a detected in blood of rat 1 hr after an oral dose of 200 mg/kg of the compound; type: ADME, organism-based; set-up: dose 200 mg/kg, route oral; conditions: in vivo; how it was run: as §3
[30] = system: Rattus norvegicus; assay: Concentration 5a detected in blood of rat 3 hr after an oral dose of 200 mg/kg of the compound; type: ADME, organism-based; set-up: dose 200 mg/kg, route oral; conditions: in vivo; how it was run: as §3
[31] = system: Rattus norvegicus; assay: Concentration 5a detected in blood of rat 1 hr after an oral dose of 200 mg/kg of the compound; type: ADME, organism-based; set-up: dose 200 mg/kg, route oral; conditions: in vivo; how it was run: as §3
[32] = system: Rattus norvegicus; assay: % recovery 1 and compound 6a from whole blood of 7 wistar rats after an oral dose of the compound; type: ADME, organism-based; conditions: in vivo
[33] = system: Rattus norvegicus; assay: Concentration 6a detected in blood of rat 3 hr after an oral dose of 200 mg/kg of the compound; type: ADME, organism-based; set-up: dose 200 mg/kg, route oral; conditions: in vivo; how it was run: as §3

Row | solubility [1] [µg/mL] | solubility [2] [µg/mL] | SMILES | Protection [3] [%] | Protection [5] [%] | Protection [6] [%] | Protection [9] [%] | Protection [10] [%] | P [11] | Recovery [14] [%] | ED50 [16] [mg/kg] | ED50 [17] [mg/kg] | EDmin [18] [mg/kg] | ED50 [19] [mg/kg] | ED50 [20] [mg/kg] | Protection [22] [%] | Protection [25] [%] | further results
1 | 5 | 1600 | CCCCCCNC1CC(=O)OC1C(O)C(=O)NC(CC(C)C)C1Cc2cccc(O)c2C(=O)O1 (stereo not drawn) | 11 | 11 | 44 | 44 | 17 | 3000 | 80 | – | – | – | – | – | – | – | Concentration [4]: Not detected; Concentration [7]: Not detected; Concentration [8]: Not detected; Concentration [12]: Not detected; Concentration [13]: Not detected; Concentration [15]: Not detected
2 | 990 | 1500 | CNC1CC(=O)OC1C(O)C(=O)NC(CC(C)C)C1Cc2cccc(O)c2C(=O)O1 (stereo not drawn) | 11 | 56 | 56 | 66 | 33 | 3750 | – | – | – | – | – | – | – | 17 | Concentration [29]: 3100 ng/mL; Concentration [30]: 1200 ng/mL; Concentration [31]: 3800 ng/mL; Recovery [32]: 50%; Concentration [33]: 1100 ng/mL

The remaining lines, values behind:

Row | SMILES | solubility [1] [µg/mL] | solubility [2] [µg/mL] | Protection [3] [%] | Protection [5] [%] | Protection [6] [%] | Protection [9] [%] | Protection [10] [%] | P [11] | Recovery [14] [%] | ED50 [16] [mg/kg] | ED50 [17] [mg/kg] | EDmin [18] [mg/kg] | ED50 [19] [mg/kg] | ED50 [20] [mg/kg] | Protection [22] [%] | Protection [25] [%] | further results
3 | CNc1ccccc1 | – | – | – | – | – | – | – | > 19 | – | – | – | – | – | – | – | – | –
4 | COc1ccc2c(c1)c(CC(=O)O)c(C)n2C(=O)c1ccc(Cl)cc1 [INDOMETHACIN] | – | – | – | – | – | – | – | – | – | < 6 | 1.3 | 3 | > 25 | > 25 | – | – | –
5 | CC(C)C[C@H](NC(=O)C(O)C1OC(=O)CC1N)[C@@H]1Cc2cccc(O)c2C(=O)O1.Cl (stereo partly drawn) | – | – | 44 | 83 | 66 | 78 | 83 | – | – | – | – | – | – | – | 66 | – | concentration at 1 h [21]: 800 ng/mL; concentration at 3 h [23]: 600 ng/mL; Recovery [24]: 50%
6 | CCNC1CC(=O)OC1C(O)C(=O)NC(CC(C)C)C1Cc2cccc(O)c2C(=O)O1 (stereo not drawn) | 11000 | > 100000 | 56 | 100 | 78 | 89 | 76 | 43 | 20 | 13 | > 200 | 20 | 182 | 47 | 66 | 33 | Concentration [26]: 8300 ng/mL; LD50 [27]: 1250 mg/kg; Concentration [28]: 17500 ng/mL

— ChEMBL document CHEMBL1123133, “1H-2-Benzopyran-1-one derivatives, microbial products with pharmacological activity. Conversion into orally active derivatives with antiinflammatory and antiulcer activities” (J Med Chem, 1985)
